Results as given in ChEMBL document CHEMBL3588858, “Peptidomimetic β-Secretase Inhibitors Comprising a Sequence of Amyloid-β Peptide for Alzheimer's Disease” (J Med Chem, 2015).
Numbered stars: 1 amine (or outer) side, 2 acyl side, 3 side chain; on linkers, the order of the positions; unused ones are H or OH. Square brackets hold non-standard residues; d marks the D form. Peptide text beside a SMILES is read from it. LeuΨ(S-CHOHCH2)Ala = CC(C)C[C@H](N[*:1])[C@@H](O)C[C@@H](C)C(=O)[*:2]

Experiments:
Caco-2 = experiment: Cytotoxicity against human Caco2 cells assessed as cell viability at 25 to 50 uM after 24 hrs by MTS assay; format: cell-based; conditions: caco-2, 24 h
Method in brief: (§1)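 Confluent Caco-2 cells (passage 26 to 41, grown in high-glucose DMEM with 10% FBS and 1% non-essential amino acids) exposed to test compounds from 2.5 nM to 50 µM in DMEM with 0.5% FBS for 4 h or 24 h. Medium replaced by MTS, 4 h at 37 °C, absorbance read at 490 nm. Viability given as % of cells in 0.5% FBS DMEM.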

[1] = Half life in human serum by HPLC-FLU analysis; format: ADME, cell-free
Method in brief: (§2)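 Peptide solution (50 µM in PBS, 2% DMSO) was mixed 1:4 with human serum or 10% mouse brain homogenate (PBS, 0.5% Triton X-100) and incubated at 37 °C for varying times. Reactions were stopped with acetonitrile and proteins spun out. Intact peptide was quantified by HPLC-FLU against per-compound calibration curves, following decay to about 50%. t1/2 was interpolated from a monophasic model fit; n = 3.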

Brain [2] = experiment: Retention time of the compound in female mouse brain at 0.53 mg/kg, iv by HPLC-FLU analysis; format: ADME, organism-based; conditions: in vivo
Method in brief: (§3)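 Female mice (8–12 weeks, 22–37 g) and male Wistar rats (8–12 weeks, 182–201 g) were fasted 24 h, then dosed iv at 0.53 mg/kg in PBS, in triplicate. Animals were sacrificed at 0.5, 1 and 2 h under pentobarbital. Blood was taken by cardiac puncture and brains perfused with chilled saline. Serum was acetonitrile-precipitated. Whole mouse brain, or rat cortex and hippocampus, was homogenized with an internal standard, HPLC-purified, then analysed by HPLC-FLU and ESI LC-MS.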

Serum [3] = experiment: Metabolic stability in female mouse serum at 0.53 mg/kg, iv by HPLC-FLU analysis; format: ADME, organism-based; conditions: in vivo; method in brief: as §3
Serum [4] = experiment: Metabolic stability in Wistar rat serum at 0.53 mg/kg, iv after 2 hrs by HPLC-FLU analysis; format: ADME, organism-based; conditions: in vivo; method in brief: as §3
[5] = Half life in mouse brain by HPLC-FLU analysis; format: ADME, tissue-based; method in brief: as §2
Cortex [6] = experiment: Metabolic stability in Wistar rat brain cortex at 0.53 mg/kg, iv after 2 hrs by HPLC-FLU analysis; format: ADME, organism-based; conditions: in vivo; method in brief: as §3
[7] = Cytotoxicity against human Caco2 cells assessed as cell viability at 25 to 50 uM after 4 to 24 hrs by MTS assay; format: cell-based; conditions: Caco-2 cells, read-out: Activity; method in brief: as §1
Homo sapiens = species: Homo sapiens; experiment: Selectivity ratio of Ki(app) for human recombinant BACE2 to Ki for human recombinant BACE1
Brain [8] = experiment: Drug formation in female mouse brain treated with 0.53 mg/kg, iv (3S,6S,9S,12S,15S,18S,21R,23S,24S,27S,30S,33S)-33-acetamido-15-benzyl-3-carbamoyl-6-(2-carboxyethyl)-27-(carboxymethyl)-23-hydroxy-12-(4-hydroxybenzyl)-24,30-diisobutyl-18-isopropyl-9,21-dimethyl-5,8,11,14,17,20,26,29,32-nonaoxo-4,7,10,13,16,19,25,28,31-nonaazahexatriacontane-1,36-dioic acid measured up to 2 hrs by HPLC-FLU/LC-MS …; format: ADME, organism-based; conditions: in vivo
Cortex [9] = experiment: Drug formation in Wistar rat brain cortex treated with 0.53 mg/kg, iv (3S,6S,9S,12S,15S,18S,21R,23S,24S,27S,30S,33S)-33-acetamido-15-benzyl-3-carbamoyl-6-(2-carboxyethyl)-27-(carboxymethyl)-23-hydroxy-12-(4-hydroxybenzyl)-24,30-diisobutyl-18-isopropyl-9,21-dimethyl-5,8,11,14,17,20,26,29,32-nonaoxo-4,7,10,13,16,19,25,28,31-nonaazahexatriacontane-1,36-dioic acid measured after 2 hrs by …; format: ADME, organism-based; conditions: in vivo
[10] = Drug uptake in female mouse brain at 0.53 mg/kg, iv up to 1 hr by HPLC-FLU analysis; format: ADME, organism-based; conditions: read-out: Drug uptake; method in brief: as §3
Brain [11] = experiment: Retention time of the compound in female mouse brain treated with 0.53 mg/kg, iv (3S,6S,9S,12S,15S,18S,21R,23S,24S,27S,30S,33S)-33-acetamido-15-benzyl-3-carbamoyl-6-(2-carboxyethyl)-27-(carboxymethyl)-23-hydroxy-12-(4-hydroxybenzyl)-24,30-diisobutyl-18-isopropyl-9,21-dimethyl-5,8,11,14,17,20,26,29,32-nonaoxo-4,7,10,13,16,19,25,28,31-nonaazahexatriacontane-1,36-dioic acid by HPLC-FLU analysis; format: ADME, organism-based; conditions: in vivo; method in brief: as §3
Serum [12] = experiment: Drug formation in Wistar rat serum treated with 0.53 mg/kg, iv (3S,6S,9S,12S,15S,18S,21R,23S,24S,27S,30S,33S)-33-acetamido-15-benzyl-3-carbamoyl-6-(2-carboxyethyl)-27-(carboxymethyl)-23-hydroxy-12-(4-hydroxybenzyl)-24,30-diisobutyl-18-isopropyl-9,21-dimethyl-5,8,11,14,17,20,26,29,32-nonaoxo-4,7,10,13,16,19,25,28,31-nonaazahexatriacontane-1,36-dioic acid measured after 2 hrs by HPLC-FLU/LC-MS …; format: ADME, organism-based; conditions: in vivo

| SMILES | Activity (Caco-2) | half-life [1] [min] | Retention_time (Brain [2]) [min] | Stability (Serum [3]) | Stability (Serum [4]) | half-life [5] [min] | Stability (Cortex [6]) | viability at 50 µM [7] [%] | Ratio (Homo sapiens) | viability at up to 50 µM [7] [%] | Drug metabolism (Brain [8]) | Drug metabolism (Cortex [9]) | concentration at 1 h [10] [nM] | Retention_time (Brain [11]) [min] | Drug metabolism (Serum [12]) |
| --- | --- | --- | --- | --- | --- | --- | --- | --- | --- | --- | --- | --- | --- | --- | --- |
| CC(=O)N[C@@H](CCC(=O)O)C(=O)N[C@@H](CC(C)C)C(=O)N[C@@H](CC(=O)O)C(=O)N[C@@H](CC(C)C)[C@@H](O)C[C@@H](C)C(=O)N[C@H](C(=O)N[C@@H](Cc1ccccc1)C(=O)N[C@@H](Cc1ccc(O)cc1)C(=O)N[C@@H](C)C(=O)N[C@@H](CCC(=O)O)C(=O)N[C@@H](CC(=O)O)C(N)=O)C(C)C (Ac-ELD[LeuΨ(S-CHOHCH2)Ala]VFYAED-NH2) | Non-toxic | 360 | 23.6 | Unstable | Stable | 206 | Unstable | > 80 | 9.2 |  |  |  |  |  |  |
| CC(C)C[C@H](NC(=O)[C@@H](N)CCC(=O)O)C(=O)N[C@@H](CC(=O)O)C(=O)N[C@@H](CC(C)C)[C@@H](O)C[C@@H](C)C(=O)N[C@H](C(=O)N[C@@H](Cc1ccccc1)C(=O)N[C@@H](Cc1ccccc1)C(=O)N[C@@H](C)C(=O)N[C@@H](CCC(=O)O)C(=O)N[C@@H](CC(=O)O)C(N)=O)C(C)C (H-ELD[LeuΨ(S-CHOHCH2)Ala]VFFAED-NH2) | Non-toxic |  |  |  |  |  |  | > 80 | 3.7 |  |  |  |  |  |  |
| CC(C)C[C@H](NC(=O)[C@@H](N)CCC(=O)O)C(=O)N[C@@H](CC(=O)O)C(=O)N[C@@H](CC(C)C)[C@@H](O)C[C@@H](C)C(=O)N[C@H](C(=O)N[C@@H](Cc1ccccc1)C(=O)N[C@@H](Cc1ccc(O)cc1)C(=O)N[C@@H](C)C(=O)N[C@@H](CCC(=O)O)C(=O)N[C@@H](CC(=O)O)C(N)=O)C(C)C (H-ELD[LeuΨ(S-CHOHCH2)Ala]VFYAED-NH2) | Non-toxic | 126 |  |  |  | 138 |  |  | 7.5 | > 80 |  |  |  |  |  |
| CC(C)C[C@H](NC(=O)[C@@H](N)CCC(=O)O)C(=O)N[C@@H](CC(=O)O)C(=O)N[C@@H](CC(C)C)[C@@H](O)C[C@@H](C)C(=O)N[C@H](C(=O)N[C@@H](CCC(=O)O)C(=O)N[C@@H](Cc1ccccc1)C(=O)O)C(C)C (H-ELD[LeuΨ(S-CHOHCH2)Ala]VEF-OH) | Non-toxic | 132 |  |  |  | 348 |  | > 80 |  |  |  |  |  |  |  |
| CC(C)C[C@H](NC(=O)[C@@H](N)CCC(=O)O)C(=O)N[C@@H](CC(=O)O)C(=O)N[C@@H](CC(C)C)[C@@H](O)C[C@@H](C)C(=O)N[C@H](C(=O)N[C@@H](Cc1ccccc1)C(=O)N[C@@H](Cc1ccc(O)cc1)C(=O)N[C@@H](C)C(=O)N[C@@H](CCC(=O)O)C(=O)N[C@@H](CC(=O)O)C(=O)O)C(C)C (H-ELD[LeuΨ(S-CHOHCH2)Ala]VFYAED-OH) |  | 180 |  |  |  | 360 |  |  | 7.5 |  | metabolite_detected | metabolite_detected | 20 | 22.9 | metabolite_detected |
